Test results from ChEMBL document CHEMBL1926642, “Relevance of the C-5 position to schweinfurthin induced cytotoxicity” (2011).

How the values were obtained:
Format in all cases: functional
SW-620 = test: Growth inhibition of human SW620 cells after 48 hrs by sulforhodamine B assay; details: SW-620, 48 h
K562 = test: Growth inhibition of human K562 cells after 48 hrs by sulforhodamine B assay; details: K562, 48 h
SK-MEL-5 = test: Growth inhibition of human SK-MEL-5 cells after 48 hrs by sulforhodamine B assay; details: SK-MEL-5, 48 h
SN12C = test: Growth inhibition of human SN12C cells after 48 hrs by sulforhodamine B assay
TK-10 = test: Growth inhibition of human TK10 cells after 48 hrs by sulforhodamine B assay; details: TK-10, 48 h
HCT-15 = test: Growth inhibition of human HCT15 cells after 48 hrs by sulforhodamine B assay; details: HCT-15, 48 h
NCI-H322M = test: Growth inhibition of human NCI-H322M cells after 48 hrs by sulforhodamine B assay
PC-3 = test: Growth inhibition of human PC3 cells after 48 hrs by sulforhodamine B assay; details: PC-3, 48 h
SK-MEL-2 = test: Growth inhibition of human SK-MEL-2 cells after 48 hrs by sulforhodamine B assay; details: SK-MEL-2, 48 h
NCI-H23 = test: Growth inhibition of human NCI-H23 cells after 48 hrs by sulforhodamine B assay; details: NCI-H23, 48 h
RPMI-8226 = test: Growth inhibition of human RPMI8226 cells after 48 hrs by sulforhodamine B assay; details: RPMI-8226, 48 h
SK-OV-3 = test: Growth inhibition of human SKOV3 cells after 48 hrs by sulforhodamine B assay; details: SK-OV-3, 48 h
[1] = Growth inhibition of human Hs 578T cells after 48 hrs by sulforhodamine B assay
SF-539 = test: Growth inhibition of human SF539 cells after 48 hrs by sulforhodamine B assay; details: SF-539, 48 h
SK-MEL-28 = test: Growth inhibition of human SK-MEL-28 cells after 48 hrs by sulforhodamine B assay; details: SK-MEL-28, 48 h
A549 = test: Growth inhibition of human A549 cells after 48 hrs by sulforhodamine B assay; details: A549, 48 h
NCI-H460 = test: Growth inhibition of human NCI-H460 cells after 48 hrs by sulforhodamine B assay; details: NCI-H460, 48 h
786-0 = test: Growth inhibition of human 786-0 cells after 48 hrs by sulforhodamine B assay; details: 786-0, 48 h
MDA-MB-231 = test: Growth inhibition of human MDA-MB-231/ATCC cells after 48 hrs by sulforhodamine B assay; details: MDA-MB-231, 48 h
MDA-MB-435 = test: Growth inhibition of human MDA-MB-435 cells after 48 hrs by sulforhodamine B assay; details: MDA-MB-435, 48 h
T47D = test: Growth inhibition of human T47D cells after 48 hrs by sulforhodamine B assay
A498 = test: Growth inhibition of human A498 cells after 48 hrs by sulforhodamine B assay; details: A498, 48 h
UACC-257 = test: Growth inhibition of human UACC257 cells after 48 hrs by sulforhodamine B assay; details: UACC-257, 48 h
SNB-75 = test: Growth inhibition of human SNB75 cells after 48 hrs by sulforhodamine B assay; details: SNB-75, 48 h
OVCAR-3 = test: Growth inhibition of human OVCAR3 cells after 48 hrs by sulforhodamine B assay; details: OVCAR-3, 48 h
OVCAR-5 = test: Growth inhibition of human OVCAR5 cells after 48 hrs by sulforhodamine B assay; details: OVCAR-5, 48 h
HL-60(TB) = test: Growth inhibition of human HL-60(TB) cells after 48 hrs by sulforhodamine B assay; details: HL-60, 48 h
How it was run: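 Run in the NCI 60 cell-line screen as the full 5-dose assay that follows initial single-dose testing; GI50 is read from the dose series.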

CAKI-1 = test: Growth inhibition of human Caki1 cells after 48 hrs by sulforhodamine B assay; details: CAKI-1, 48 h
NCI-H226 = test: Growth inhibition of human NCI-H226 cells after 48 hrs by sulforhodamine B assay; details: NCI-H226, 48 h
BT-549 = test: Growth inhibition of human BT549 cells after 48 hrs by sulforhodamine B assay; details: BT-549, 48 h
KM12 = test: Growth inhibition of human KM12 cells after 48 hrs by sulforhodamine B assay; details: KM12, 48 h
OVCAR-4 = test: Growth inhibition of human OVCAR4 cells after 48 hrs by sulforhodamine B assay; details: OVCAR-4, 48 h
[2] = read-out: pLC50 (the source's name) (converted)

COCOc1cc(/C=C/c2cc(CO)c3c(c2)C[C@@H]2C(C)(C)[C@H](O)CC[C@@]2(C)O3)cc(OC)c1C/C=C(\C)CCC=C(C)C
GI50 (SW-620): 1950 nM
LC50 (SW-620): 67.6 µM
TGI (SW-620; read-out: pTGI (converted)): 13.5 µM
GI50 (K562): 2510 nM
LC50 (K562): > 100 µM
TGI (K562; read-out: pTGI (converted)): 28.8 µM
GI50 (SK-MEL-5): 2240 nM
LC50 (SK-MEL-5): 40.7 µM
TGI (SK-MEL-5; read-out: pTGI (converted)): 12.3 µM
GI50 (SN12C): 6.61 µM
LC50 (SN12C): 58.9 µM
TGI (SN12C; read-out: pTGI (converted)): 22.4 µM
GI50 (TK-10): 15.8 µM
LC50 (TK-10): > 100 µM
TGI (TK-10; read-out: pTGI (converted)): 41.7 µM
GI50 (HCT-15): 1350 nM
LC50 (HCT-15): 81.3 µM
TGI (HCT-15; read-out: pTGI (converted)): 10.2 µM
GI50 (NCI-H322M): 22.4 µM
LC50 (NCI-H322M): > 100 µM
TGI (NCI-H322M; read-out: pTGI (converted)): 91.2 µM
GI50 (PC-3): 912 nM
CC50 (PC-3; [2]): > 100 µM
TGI (PC-3; read-out: pTGI (converted)): > 100 µM
GI50 (SK-MEL-2): 17.8 µM
LC50 (SK-MEL-2): > 100 µM
TGI (SK-MEL-2; read-out: pTGI (converted)): 66.1 µM
GI50 (NCI-H23): 4.17 µM
LC50 (NCI-H23): 74.1 µM
TGI (NCI-H23; read-out: pTGI (converted)): 24.5 µM
GI50 (RPMI-8226): 479 nM
LC50 (RPMI-8226): > 100 µM
TGI (RPMI-8226; read-out: pTGI (converted)): > 100 µM
GI50 (SK-OV-3): 19.5 µM
LC50 (SK-OV-3): > 100 µM
TGI (SK-OV-3; read-out: pTGI (converted)): 81.3 µM
GI50 [1]: 550 nM
CC50 [1, 2]: > 100 µM
TGI ([1]; read-out: pTGI (converted)): > 100 µM
GI50 (SF-539): 141 nM
LC50 (SF-539): > 100 µM
TGI (SF-539; read-out: pTGI (converted)): 12.6 µM
GI50 (SK-MEL-28): 1200 nM
CC50 (SK-MEL-28; [2]): > 100 µM
TGI (SK-MEL-28; read-out: pTGI (converted)): 30.9 µM
LC50 (A549): > 100 µM
GI50 (A549; read-out: GI50): 1410 nM
GI50 (A549; read-out: pGI50 (converted)): 977 nM
TGI (A549; read-out: pTGI (converted)): 26.9 µM
GI50 (NCI-H460): 871 nM
LC50 (concentration killing 50% of cells) (NCI-H460): > 100 µM
TGI (NCI-H460; read-out: pTGI (converted)): > 100 µM
GI50 (786-0): 158 nM
CC50 (786-0; [2]): 8.32 µM
TGI (786-0; read-out: pTGI (converted)): 912 nM
GI50 (MDA-MB-231): 1620 nM
CC50 (MDA-MB-231; [2]): 57.5 µM
TGI (MDA-MB-231; read-out: pTGI (converted)): 14.5 µM
GI50 (MDA-MB-435): 1380 nM
LC50 (MDA-MB-435): > 100 µM
TGI (MDA-MB-435; read-out: pTGI (converted)): 56.2 µM
GI50 (T47D): 11.5 µM
LC50 (T47D): > 100 µM
TGI (T47D; read-out: pTGI (converted)): 49 µM
GI50 (A498): 933 nM
LC50 (A498): 50.1 µM
TGI (A498; read-out: pTGI (converted)): 19.5 µM
GI50 (UACC-257): 3.47 µM
LC50 (UACC-257): > 100 µM
TGI (UACC-257; read-out: pTGI (converted)): 39.8 µM
GI50 (SNB-75): 263 nM
LC50 (SNB-75): > 100 µM
TGI (SNB-75; read-out: pTGI (converted)): 14.8 µM
GI50 (OVCAR-3): 12.6 µM
LC50 (OVCAR-3): 60.3 µM
TGI (OVCAR-3; read-out: pTGI (converted)): 27.5 µM
GI50 (OVCAR-5): 6.61 µM
LC50 (OVCAR-5): > 100 µM
TGI (OVCAR-5; read-out: pTGI (converted)): 41.7 µM
GI50 (HL-60(TB)): 661 nM
CC50 (HL-60(TB); [2]): > 100 µM
TGI (HL-60(TB); read-out: pTGI (converted)): 33.9 µM
GI50 (CAKI-1): 813 nM
LC50 (CAKI-1): > 100 µM
TGI (CAKI-1; read-out: pTGI (converted)): 15.1 µM
GI50 (NCI-H226): 14.5 µM
LC50 (NCI-H226): 64.6 µM
TGI (NCI-H226; read-out: pTGI (converted)): 30.2 µM
GI50 (BT-549): 1380 nM
LC50 (BT-549): 50.1 µM
TGI (BT-549; read-out: pTGI (converted)): 17.8 µM
GI50 (KM12): 4.27 µM
LC50 (KM12): 57.5 µM
TGI (KM12; read-out: pTGI (converted)): 21.4 µM
GI50 (OVCAR-4): 7.24 µM
LC50 (OVCAR-4): > 100 µM
TGI (OVCAR-4; read-out: pTGI (converted)): 44.7 µM
